Bioassay records: PubChem, several laboratories
Shown are actives, neighbours in structure and some others; about 1.3% of the full set was active somewhere.
Diaphorase inh: diaphorase inhibition or chemical oxidation counter-screen. diaphorase resazurin-to-resorufin fluorescence, NADH, 16 min; bacterial (C. kluyveri) enzyme, not human. inhibition, % at 20 µM. 190,000 tested, 0.69% active;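 active = primary screen inhibition at 20 µM above a set limit, cut at about 50% in these data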;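 note: plate controls were DMSO with full reaction for no effect and wells lacking NADH for full effect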
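System: Diaphorase enzyme from Clostridium kluyveri | Amount: Enzyme working solution with 0.14 U/mL diaphorase | Benchmarks: No-NADH positive control and DMSO neutral control | Signal: Fluorescence of resorufin formed from resazurin, Ex 544/Em 590 nm | Schedule: 16-min room-temperature incubation before reading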
Tb hexokinase: T. brucei hexokinase 1 inhibition; recombinant TbHK1, G6PDH-coupled NADH A340; inhibition, % at 10 µM; 220,000 tested, 0.11% active;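 active = inhibition of 50% or more in the single-dose primary screen; inactive = inhibition below 50%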
HKDC1 inh: HKDC1 (human) hexokinase inhibition; recombinant HKDC1, G6PDH/diaphorase resazurin coupled fluorescence; inhibition, % at 20 µM; 340,000 tested, 0.16% active; AID 493160;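 active = inhibition above about 35% when tested at 20 µM, limit read from the data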;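 note: plate controls were DMSO wells with enzyme for no effect and DMSO wells lacking enzyme for full effect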
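Material – in-house recombinant HK5 (HKDC1) enzyme · Quantity – HKDC1 at 5 µg/mL · Buffer or medium – pH 8.0 Tris buffer with 10 mM MgCl2 · Reagent – glucose with 1 mM ATP · Dosing – single 20 µM dose · Times – reaction time 90 min, room temperature, protected from light · Technique – resorufin fluorescence at 613 nm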
PfGluPho inh: PfG6PD (Plasmodium falciparum) enzyme inhibition; PfGluPho enzyme, NADPH resazurin-diaphorase fluorescence; inhibition, % at 20 µM; 350,000 tested, 0.78% active; AID 504690;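 active = inhibition reaching at least a set limit at 20 µM in the primary screen, cut at about 59% in these data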;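 note: 0% = DMSO wells with substrate and 100% = DMSO wells lacking glucose-6-phosphate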
G6PDH CS: inhibits Leuconostoc G6PDH, flagging false hits in G6PDH-based assays | Purified L. mesenteroides G6PDH, diaphorase/resazurin coupled fluorescence, 45 min | inhibition, % at 5 µM | 200,000 tested, 0.12% active; in the data active = inhibition above about 50%
PfG6PD confirm: PfG6PD inhibition, single-dose confirmed. inhibition, % at 20 µM. recombinant PfGluPho, NADPH-diaphorase-resazurin fluorescence. shares compounds with PfGluPho inh. 2,400 tested, 34% active;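 active = inhibition of at least 50% at 20 µM in any single replicate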;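 note: 0% = DMSO with substrate and 100% = DMSO lacking glucose-6-phosphate substrate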
Diaph ctr 10uM: inhibits diaphorase or oxidizes, flagging false PfG6PD hits; shares compounds with PfGluPho inh; inhibition, % at 20 µM; 820 tested, 39% active; diaphorase-coupled resazurin reduction, fluorescence, NADPH 10 uM;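 active = average inhibition reaching 50% or more with the compound at 20 µM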;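 note: resorufin red fluorescence formed as diaphorase reduces resazurin using NADPH; 0% = DMSO with enzyme and 100% = DMSO without enzyme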
Diaph ctr 30uM: diaphorase inhibition or oxidation at 30 uM NADPH. shares compounds with PfGluPho inh. Diaphorase/resazurin coupled assay, resorufin fluorescence. inhibition, % at 20 µM. 820 tested, 29% active;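 active = inhibition averaging 50% or more, tested at 20 µM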;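 note: 0% = DMSO with enzyme and 100% = DMSO wells lacking diaphorase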
Starred values were filed as active, the others as inactive; x = not tested or not shown.

SMILES | Diaphorase inh | Tb hexokinase | HKDC1 inh | PfGluPho inh | G6PDH CS | PfG6PD confirm | others
CCN(CC)C(=O)C(=O)c1cccn1-c1c(Cl)cccc1C#N | 11 | 2 | 7 | -17 | 8 | x
Cc1ccccc1-n1c(-c2ccc3ccccc3n2)n[nH]c1=S | x | -26 | 1 | 69* | x | 56* | Diaph ctr 10uM=15;Diaph ctr 30uM=17
CNc1cccnc1C=NNC(N)=S | x | x | -4 | 74* | x | 23
Cc1cc(C)c2c(=O)n(CC(=O)Nc3ccc(Cl)cc3)sc2n1 | x | 34 | 3 | 112* | x | 96* | Diaph ctr 10uM=-18;Diaph ctr 30uM=5
CCOC(=O)c1cnc2ccc(C(=O)OC)cc2c1NCCN1CCOCC1 | 3 | -32 | 1 | 71* | 2 | 16
CCN(C(=O)CCS(=O)(=O)c1ccc(Br)cc1)c1ccc2c(c1)OCO2 | 13 | 3 | 1 | 19 | 19 | x
O=C(Nc1nnc(S(=O)(=O)N2CCOCC2)s1)c1ccc(Cl)cc1 | x | x | -1 | 104* | x | 72* | Diaph ctr 10uM=72*;Diaph ctr 30uM=54*
COc1ccccc1NS(=O)(=O)c1cc(NC(=S)NCCN2CCOCC2)ccc1N1CCOCC1 | 4 | -8 | -7 | 66* | 2 | 40
Cc1cc(C(=O)CSc2nnc(-c3ccco3)o2)c(C)n1-c1ccc2c(c1)OCCO2 | 31 | 15 | 2 | 75* | 2 | 36
Oc1cc(O)c2c(c1)O[C@H](c1ccc(O)c(O)c1)[C@H](O)C2 | x | x | -2 | 18 | x | x
Cc1ccc(NC(=O)C(C)OC(=O)CCNS(=O)(=O)c2ccc(C)cc2)cc1 (centres undefined) | 14 | 31 | -10 | -12 | 9 | x
NS(=O)(=O)c1ccc(CCNC(=O)COC(=O)CCSc2ccc(Cl)cc2)cc1 | 5 | -3 | 3 | 6 | 9 | x
COCCNc1c(-c2ccc(OC)cc2)nc2ccc(Cl)cn12 | 12 | -17 | 6 | 65* | 0 | 41
CSc1nc(C)cc(C)c1C#N | 5 | 0 | -6 | 0 | 3 | x
CCC1(CC)Cc2ccccc2C(=O)N1 | x | 3 | -4 | 3 | x | x
COc1ccc(N(CC(=O)NCCc2ccc(OC)c(OC)c2)S(=O)(=O)c2ccc(OC)c(OC)c2)cc1 | x | x | 4 | -14 | x | x
COc1ccc(OC)c(C2=Nn3c(nnc3-c3cc(OC)c(OC)c(OC)c3)SC2)c1 | 25 | -10 | -1 | 98* | 13 | 89* | Diaph ctr 10uM=81*;Diaph ctr 30uM=70*
C/C(Cn1nnc([N+](=O)[O-])n1)=N\NC(=O)c1ccc(O)cc1 | x | -12 | 6 | 71* | x | 53* | Diaph ctr 10uM=27;Diaph ctr 30uM=27
O=C(CN1C(=O)S/C(=C\c2ccc(F)cc2)C1=O)Nc1cccc(S(=O)(=O)NCc2ccco2)c1 | 10 | 1 | 5 | 11 | 0 | x
C(=N\NC1=Nc2cccc3cccc1c23)/c1cccnc1 | 10 | -7 | 7 | 82* | 2 | 36
O=C(COC(=O)Cn1cnc2ccccc2c1=O)Nc1ccc(Cl)cc1 | 15 | -3 | -1 | 13 | -20 | x
Cc1cccc(C)c1OCc1nnc(NC(=O)CSc2ccc(Cl)cc2)s1 | 12 | 13 | -1 | -7 | 6 | x
O=C(CCN1C(=O)C2CCCCC2C1=O)Nc1cc(F)ccc1F (centres undefined) | x | x | -5 | -13 | x | x
O=C(Nc1ccncc1)c1ccccc1F | 1 | 0 | -2 | -2 | 7 | x
C=CCSc1nc2sc3c(c2c(=O)n1CC)CCc1ccccc1-3 | 21 | -2 | -21 | 84* | 7 | 51* | Diaph ctr 10uM=-16;Diaph ctr 30uM=-1
SMILES | Diaphorase inh | Tb hexokinase | HKDC1 inh | PfGluPho inh | G6PDH CS | PfG6PD confirm | others
Cc1cc(C)c(Nc2n[nH]c(=S)s2)cc1C | x | x | x | 67* | x | 28
NC(=O)c1sc2nc(N3CCOCC3)c3c(c2c1N)CCCC3 | 32 | -24 | 11 | 66* | 5 | 12
CCOC(=O)c1sc(N)c(C(=O)Nc2ccccc2OC)c1C | 10 | -5 | -14 | 66* | 0 | 39
CC(C)N1CCN(S(=O)(=O)c2ccccc2)c2ccccc21 | x | x | 4 | 95* | x | 38
Cc1cccc(/C=N/N(CCO)C2=NS(=O)(=O)c3ccccc32)c1 | 8 | -18 | 2 | -1 | -3 | x
CCOc1ccc(C(=O)CCC(=O)N2CCN(c3ccc(O)cc3)CC2)cc1 | x | x | -3 | 67* | x | 3
O=C(N/N=C/c1cccc(Oc2ccc([N+](=O)[O-])cc2[N+](=O)[O-])c1)c1cncc(Br)c1 | 45 | 0 | 21 | 98* | 12 | 69* | Diaph ctr 10uM=69*;Diaph ctr 30uM=58*
CCNC(=O)O/N=C(\C)c1sc(-c2ccccc2)nc1C | 12 | -8 | -6 | -3 | 9 | x
CC(=O)OCCN(C)c1cc(SC(C)C)c2nonc2c1[N+](=O)[O-] | 11 | -1 | -1 | 12 | 14 | x
COc1cc(NCCCn2ccc(NC(=O)OCc3ccccc3)nc2=O)cc(OC)c1OC | x | x | 18 | 80* | x | 74* | Diaph ctr 10uM=-4;Diaph ctr 30uM=5
COc1ccccc1NS(=O)(=O)c1cc(NC(=O)c2cccs2)ccc1N1CCCC1 | 17 | 2 | -20 | 79* | 8 | 48
COc1ccc(C(=O)N2[C@@H](C(C)C)COc3cc(Br)ccc3S2(=O)=O)cc1 | x | x | 6 | 5 | x | x
CCOc1ccc(NC(=O)Cn2sc3nc(C)cc(C)c3c2=O)cc1 | x | 9 | -2 | 104* | x | 90* | Diaph ctr 10uM=-30;Diaph ctr 30uM=-21
Nc1ccc(N(CCO)CCO)cc1 | 53* | 1 | 10 | 63* | 35 | 55* | Diaph ctr 10uM=25;Diaph ctr 30uM=14
CS(=O)(=O)N1CCC(NC(=O)Nc2ccc(OC(F)(F)F)cc2)CC1 | x | x | -4 | -6 | x | x
Cc1cc(Cl)ccc1OCCCC(=O)N/N=C/c1cccc([N+](=O)[O-])c1 | -4 | -8 | 8 | 112* | 9 | 94* | Diaph ctr 10uM=81*;Diaph ctr 30uM=57*
COc1ccccc1C(=O)Nc1nnc(S(=O)(=O)N2CCC(C)CC2)s1 | x | x | -2 | 1 | x | x
CC(OC(=O)c1ccc([N+](=O)[O-])o1)C(=O)Nc1nc(-c2ccc(F)c(F)c2)cs1 (centres undefined) | x | x | 5 | 18 | x | x
Cc1no[n+]([O-])c1COc1cccc(/C=N/Nc2nncn2N)c1 | x | 6 | -5 | 100* | x | 55* | Diaph ctr 10uM=41;Diaph ctr 30uM=27
Cc1onc(-c2ccccc2)c1C(=O)Nc1nnc(COc2ccc(Cl)cc2)s1 | 27 | 8 | -21 | 78* | -17 | 49
Cn1cc(Cl)c(C(=O)NC2CCCC2)n1 | 10 | -1 | -4 | 8 | 11 | x
